Test system: PC-3
Assay: Inhibition of prostate cancer (PC-3) cell proliferation
Format: functional, cell-based
Details: Homo sapiens
Method in brief: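 PC-3 cells, 8000/well, grown in RPMI 1640 with 10% FBS at 37 °C, 5% CO2. Exposed to the test agent in 10% FBS-supplemented RPMI 1640 for 48 h in six replicates. MTT at 0.5 mg/mL then added for 2 h at 37 °C, reduced dye dissolved in DMSO, absorbance read at 570 nm. IC50 taken from cell viability.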

SMILES	IC50 [µM]
COc1ccc(C(=O)N2CCN(c3nc(N)c4cc(OC)c(OC)cc4n3)CC2)cc1OC	71
CCCCc1ccc(-c2ccc(S(=O)(=O)N3CCN(c4nc(N)c5cc(OC)c(OC)cc5n4)CC3)cc2)cc1	3.4
COc1cc2nc(N3CCN(S(=O)(=O)c4ccccc4[N+](=O)[O-])CC3)nc(N)c2cc1OC	35
COc1cc2nc(N3CCN(S(=O)(=O)c4cccc(C(=O)O)c4)CC3)nc(N)c2cc1OC	53
COc1cc2nc(N3CCN(S(=O)(=O)c4cc(Cl)ccc4Cl)CC3)nc(N)c2cc1OC	60
COc1cc2nc(N3CCN(C(=O)c4ccc(N)cc4)CC3)nc(N)c2cc1OC	> 100
C=CCOc1cc2nc(N3CCN(S(=O)(=O)c4ccc(-c5ccccc5)cc4)CC3)nc(N)c2cc1OCC=C	3.3
COc1cc2nc(N3CCN(S(=O)(=O)c4ccc(C)cc4)CC3)nc(N)c2cc1OC	30
COc1cc2nc(N3CCN(C(=O)c4ccc(Cl)cc4)CC3)nc(N)c2cc1OC	60
COc1cc2nc(N3CCN(C(=O)c4ccc(C(F)(F)F)cc4)CC3)nc(N)c2cc1OC	> 100
COc1cc2nc(N3CCN(S(=O)(=O)c4cc(F)c(Cl)c(C(=O)O)c4)CC3)nc(N)c2cc1OC	56
COc1cc2nc(N3CCN(S(=O)(=O)c4ccc([N+](=O)[O-])cc4)CC3)nc(N)c2cc1OC	36
COc1cc2nc(N3CCN(C(=O)c4ccc(C(C)(C)C)cc4)CC3)nc(N)c2cc1OC	47
CCCCOc1cc2nc(N3CCN(S(=O)(=O)c4ccc(-c5ccccc5)cc4)CC3)nc(N)c2cc1OCCCC	3.5
COc1ccc(S(=O)(=O)N2CCN(c3nc(N)c4cc(OC)c(OC)cc4n3)CC2)cc1	39
COc1cc2nc(N3CCN(C(=O)OCc4ccccc4)CC3)nc(N)c2cc1OC	63
CC(C)Oc1cc2nc(N3CCN(S(=O)(=O)c4ccc(-c5ccccc5)cc4)CC3)nc(N)c2cc1OC(C)C	24
COc1cc2nc(N3CCN(S(=O)(=O)c4ccc(Cl)cc4)CC3)nc(N)c2cc1OC	23
COc1cc2nc(N3CCN(S(=O)(=O)c4ccc(N)cc4N)CC3)nc(N)c2cc1OC	67
COc1cc2nc(N3CCN(S(=O)(=O)c4cccc5c(N(C)C)cccc45)CC3)nc(N)c2cc1OC	29
COc1cc2nc(N3CCN(C(=O)C4COc5ccccc5O4)CC3)nc(N)c2cc1OC (stereo not given) [DOXAZOSIN]	45
COc1cc2nc(N3CCN(S(=O)(=O)c4ccc(C(C)(C)C)cc4)CC3)nc(N)c2cc1OC	4.1
COc1cc2nc(N3CCN(S(=O)(=O)c4ccc(-c5ccc(C(F)(F)F)cc5)cc4)CC3)nc(N)c2cc1OC	3.3

SMILES	IC50 [µM]
COc1cc2nc(N3CCN(S(=O)(=O)c4cccc5ccccc45)CC3)nc(N)c2cc1OC	14
COc1cc2nc(N3CCN(S(=O)(=O)c4ccc(-c5ccc(C)cc5)cc4)CC3)nc(N)c2cc1OC	3.4
COc1cc2nc(N3CCN(C(=O)c4cccc5ccccc45)CC3)nc(N)c2cc1OC	59
COc1cc2nc(N3CCN(S(=O)(=O)c4ccc(-c5cc6ccccc6c6ccccc56)cc4)CC3)nc(N)c2cc1OC	5.2
COc1cc2nc(N3CCN(S(=O)(=O)c4ccc(-c5ccc(C(C)(C)C)cc5)cc4)CC3)nc(N)c2cc1OC	10
COc1cc2nc(N3CCN(S(=O)(=O)c4cc(C(=O)O)c(Cl)cc4Cl)CC3)nc(N)c2cc1OC	52
COc1cc2nc(N3CCN(S(=O)(=O)c4ccc(Br)cc4)CC3)nc(N)c2cc1OC	20
COc1cc2nc(N3CCN(S(=O)(=O)c4cccc([N+](=O)[O-])c4)CC3)nc(N)c2cc1OC	32
COc1cc2nc(N3CCN(S(=O)(=O)c4ccc(C(=O)O)cc4)CC3)nc(N)c2cc1OC	53
COc1cc2nc(N3CCN(S(=O)(=O)c4ccc5ccccc5c4)CC3)nc(N)c2cc1OC	15
CCCOc1cc2nc(N3CCN(S(=O)(=O)c4ccc(-c5ccccc5)cc4)CC3)nc(N)c2cc1OCCC	2.5
COc1cc2nc(N3CCN(S(=O)(=O)c4ccc(-c5ccccc5)cc4)CC3)nc(N)c2cc1OC	4.2
COc1cc2nc(N3CCN(S(=O)(=O)c4ccc(C(F)(F)F)cc4)CC3)nc(N)c2cc1OC	27
COc1cc2nc(N3CCN(S(=O)(=O)c4ccc(-c5ccc(S(C)(=O)=O)cc5)cc4)CC3)nc(N)c2cc1OC	7.2
COc1cc2nc(N3CCN(S(=O)(=O)c4ccc(Cl)s4)CC3)nc(N)c2cc1OC	25
COc1cc2nc(N3CCN(C(=O)c4ccc([N+](=O)[O-])cc4)CC3)nc(N)c2cc1OC	75
COc1cc2nc(N3CCN(C(=O)c4cccc(C#N)c4)CC3)nc(N)c2cc1OC	82
COc1cc2nc(N3CCN(S(=O)(=O)c4ccc(OC(F)(F)F)cc4)CC3)nc(N)c2cc1OC	25
COc1cc2nc(N3CCN(S(=O)(=O)c4ccc(I)cc4)CC3)nc(N)c2cc1OC	15
COc1cc2nc(N3CCN(S(=O)(=O)c4c(C(C)C)cc(C(C)C)cc4C(C)C)CC3)nc(N)c2cc1OC	24
COc1cc2nc(N3CCN(S(=O)(=O)c4ccc(S(C)(=O)=O)cc4)CC3)nc(N)c2cc1OC	17
COc1cc2nc(N3CCN(C(=O)c4ccc(C#N)cc4)CC3)nc(N)c2cc1OC	68

— ChEMBL document CHEMBL1138687, “Pharmacological exploitation of the alpha1-adrenoreceptor antagonist doxazosin to develop a novel class of antitumor agents that block intracellular protein kinase B/Akt activation” (J Med Chem, 2004)
